Series [1] has as its system Human alphaherpesvirus 1. Description: Antiviral activity against wild type Herpes simplex virus 1 KOS infected in HEL cells assessed as inhibition of virus-induced cytopathic effect. It is filed as functional, cell-based. The note with it: Human alphaherpesvirus 1, KOS.
In series [2] the test system is Human alphaherpesvirus 2. Briefly: Antiviral activity against Herpes simplex virus 2 G infected in HEL cells assessed as inhibition of virus-induced cytopathic effect. The settings on record: Human alphaherpesvirus 2, strain G. The class given is functional, cell-based. Summed up: (§1)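 Confluent cell monolayers were infected with 100 CCID50 of virus (1 CCID50 = dose infecting 50% of cultures) and incubated with varying compound concentrations. Cytopathicity was scored once complete in untreated infected controls.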

Series [3] relates to Human alphaherpesvirus 1. Briefly: Antiviral activity against thymidine kinase-deficient ACV-resistant Herpes simplex virus 1 KOS infected in HEL cells assessed as inhibition of virus-induced cytopathic effect. The class given is functional, cell-based. The settings on record: Human alphaherpesvirus 1, KOS.
For series [4], the system named is Human alphaherpesvirus 3. Description: Antiviral activity against wild type thymidine kinase expressing Varicella-Zoster virus Oka infected in HEL cells assessed as inhibition of virus-induced plaque formation. The note with it: Human alphaherpesvirus 3, Oka. It is filed as functional, cell-based. An outline of the steps:
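Confluent HEL cultures were inoculated with 20 PFU of VZV and incubated with varying compound concentrations. Plaques were counted once formation was complete in untreated infected controls.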

For series [5], the system named is Human alphaherpesvirus 3. Description: Antiviral activity against wild type thymidine kinase-deficient Varicella-Zoster virus 07-1 infected in HEL cells assessed as inhibition of virus-induced plaque formation. The class given is functional, cell-based. The settings on record: Human alphaherpesvirus 3, 07-1, HEL. Summed up:
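HEL fibroblast monolayers were infected with 20 PFU of VZV and kept with varying compound concentrations. Plaques were counted once formation was complete in untreated infected controls.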

Series [6] concerns Human betaherpesvirus 5. Briefly: Antiviral activity against Human cytomegalovirus AD169 infected in HEL cells assessed as inhibition of virus-induced cytopathic effect. It is filed as functional, cell-based. The settings on record: Human betaherpesvirus 5, AD169, HEL. An outline of the steps: as §1
The test system of series [7] is Human betaherpesvirus 5. Description: Antiviral activity against Human cytomegalovirus Davis infected in HEL cells assessed as inhibition of virus-induced cytopathic effect. The class given is functional, cell-based. The note with it: Human betaherpesvirus 5, Davis. An outline of the steps: as §1
In general terms: Cytopathic effects are the visible damage that an infection or toxin causes in cultured cells.

For series [8], the system named is Vaccinia virus. Description: Antiviral activity against Vaccinia virus Lederle infected in HEL cells assessed as inhibition of virus-induced cytopathic effect. The class given is functional, cell-based. The settings on record: Orthopoxvirus vaccinia.
The test system of series [9] is HEL. Briefly: Cytotoxicity against HEL cells assessed as reduction in cell growth after 3 days by coulter counter method. The class given is cell-based. The settings on record: human, hel, 72 h. Summed up: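 HEL cells were seeded at 5 × 10³ cells/well and grown for 24 h, then given medium containing graded compound concentrations. After 3 days at 37 °C, cells were counted by Coulter counter.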

The test system of series [10] is Vesicular stomatitis virus. Description: Antiviral activity against Vesicular stomatitis virus infected in HEL cells assessed as inhibition of virus-induced cytopathic effect. It is filed as functional, cell-based.
Series [11] concerns Coxsackievirus B4. Description: Antiviral activity against Coxsackie virus B4 infected in human HeLA cells assessed as inhibition of virus-induced cytopathic effect. The class given is functional, cell-based. Summed up: as §1
Series [12] is described as follows: Antiviral activity against Respiratory syncytial virus A strain long infected in human HeLA cells assessed as inhibition of virus-induced cytopathic effect. The class given is functional, cell-based. An outline of the steps: as §1
The subject of series [13] is Human respirovirus 3. Description: Antiviral activity against Parainfluenza virus 3 infected in African green monkey Vero cells assessed as inhibition of virus-induced cytopathic effect. It is filed as functional. An outline of the steps:
as §1

Series [14] relates to Mammalian orthoreovirus 1. Briefly: Antiviral activity against Reovirus-1 infected in African green monkey Vero cells assessed as inhibition of virus-induced cytopathic effect. The class given is functional. Summed up: as §1
Series [15] relates to Sindbis virus. Description: Antiviral activity against Sindbis virus infected in African green monkey Vero cells assessed as inhibition of virus-induced cytopathic effect. The class given is functional. Summed up: as §1
The subject of series [16] is Punta Toro virus. Description: Antiviral activity against Punta Toro virus infected in African green monkey Vero cells assessed as inhibition of virus-induced cytopathic effect. The class given is functional. An outline of the steps: as §1
In series [17] the test system is Feline coronavirus. Description: Antiviral activity against Feline coronavirus infected in CRFK cells assessed as inhibition of virus-induced cytopathic effect. It is filed as functional, cell-based.
The subject of series [18] is Influenza A virus. Description: Antiviral activity against Influenza A virus (H1N1) infected in HEL cells assessed as inhibition of virus-induced cytopathic effect. It is filed as functional, cell-based.
For series [19], the system named is Influenza A virus H3N2. Briefly: Antiviral activity against Influenza A virus H3N2 infected in HEL cells assessed as inhibition of virus-induced cytopathic effect. It is filed as functional, cell-based.
Series [20] relates to Influenza B virus. Description: Antiviral activity against influenza B virus infected in HEL cells assessed as inhibition of virus-induced cytopathic effect. The class given is functional, cell-based.

The source made the active and inactive calls. The rule behind the calls is not given here.

The EC50 is the concentration needed to bring the measured effect to its halfway point. Broadly, the CC50 is the concentration at which the toxic effect on the cells reaches its halfway point. Turning to `CC(C)(C)C(=O)OCOP(=O)(O)COCCn1cnc(N)nc1=O`, the EC50 in series [1] came out at 142 µM; in series [2] it was 142 µM; in series [3] it was 131 µM; in series [4], 40.7 µM; in [5], 128 µM; in series [6], 123 µM. The values for the EC50 in series [7] and in series [8] were 116 µM and greater than 275 µM, respectively. The cytotoxic concentration (CC50) in series [9] was greater than 275 µM. Further, the result in [10], in series [11], in series [12], in series [13], in series [14] and in series [15] was inactive. The result in series [16], in series [17], in series [18], in series [19] and in series [20] was inactive.
For `CC(C)(C)C(=O)OCOP(=O)(O)COCCOc1cc(N)nc(N)n1`, the EC50 was 39.5 µM in series [1]; 29 µM in [2]; 54 µM in [3]; 2.54 µM in series [4]; 5.91 µM in series [5]; greater than 100 µM in series [6]. Also, the EC50 in series [7] and in series [8] was greater than 100 µM in each case. Further, the CC50 in [9] is no less than 100 µM. For the same molecule, the result in series [10], in series [11], in series [12], in series [13], in series [14] and in series [15] was inactive. In addition, the outcome in series [16], in series [17], in series [18], in series [19] and in series [20] was inactive.
As to `CC(C)OC(=O)OCOP(=O)(COCCn1cnc(N)nc1=O)OCOC(=O)OC(C)C`, the EC50 in [1] is 22 µM; in series [2], 22 µM; in series [3], 22 µM; in [4], 15.3 µM; in series [5] it was 23.2 µM; in series [6] it was 26.2 µM. The EC50 in [7] was 20 µM; in [8], greater than 100 µM. The outcome in series [10], in [11], in [12], in [13], in series [14] and in series [15] was inactive. Further, the outcome in series [16], in [17], in [18], in series [19] and in series [20] was inactive.
`O=c1[nH]c(=O)n([C@H]2C[C@H](O)[C@@H](CO)O2)cc1/C=C/Br` [BRIVUDINE]: the EC50 in series [2] was 141 µM; in [4], 0.024 µM; in series [5], 58.8 µM; in series [8] it was 19.1 µM. The CC50 in series [9] worked out at 242 µM.
Turning to `CCCCCCCCCCCCCCCCCCOCCOP(=O)(COCCn1cnc(N)nc1=O)OCCOCCCCCCCCCCCCCCCCCC`, the 50% effective concentration (EC50) is greater than 100 µM in [1]; greater than 100 µM in series [2]; greater than 100 µM in series [3]; greater than 4 µM in series [4]; greater than 0.8 µM in [5]; greater than 20 µM in series [6]. For the same molecule, the EC50 is greater than 20 µM in series [7] and greater than 100 µM in series [8]. Further, the outcome in [10], in series [11], in [12], in [13], in [14] and in series [15] was inactive. For the same molecule, the result in series [16], in [17], in series [18], in series [19] and in series [20] was inactive.
As to `CC(C)(C)C(=O)OCOP(=O)(COCCOc1cc(N)nc(N)n1)OCOC(=O)C(C)(C)C`, the EC50 in series [1] is 10 µM; in [2] it was 9.5 µM; in series [3], 14.5 µM; in [4] it was 0.67 µM; in series [5] it was 1.26 µM; in series [6], 47.4 µM. In series [7], the EC50 was 36.5 µM. The CC50 in series [9] was determined as 16.6 µM. The outcome in series [10], in series [11], in series [12], in series [13], in series [14] and in series [15] was inactive. For the same molecule, the outcome in [16], in [17], in series [18], in [19] and in series [20] was inactive.
Regarding `Nc1nc2c(ncn2COCCO)c(=O)[nH]1` [ACYCLOVIR], the EC50 in series [2] is 0.18 µM; in [8], greater than 250 µM. Also, the half-maximal cytotoxic concentration (CC50) in series [9] is greater than 440 µM.
With `Nc1ccn(C[C@@H](CO)OCP(=O)(O)O)c(=O)n1` [CIDOFOVIR], the EC50 in [1] came out at 2.93 µM; in series [2], 1.39 µM; in series [3], 2.66 µM; in [6] it was 0.87 µM; in series [7], 0.76 µM; in series [8], 22.2 µM. Besides, the CC50 in [9] worked out at 216 µM.
As to `Nc1nc(O)c2ncn(COC(CO)CO)c2n1` [GANCICLOVIR], the EC50 in series [8] is greater than 100 µM. For the same molecule, the CC50 in [9] is no less than 308 µM.
Turning to `CC(C)OC(=O)OCOP(=O)(O)COCCn1cnc(N)nc1=O`, the EC50 is greater than 100 µM in series [1]; greater than 100 µM in series [2]; greater than 100 µM in series [3]; 48.9 µM in [4]; 48.9 µM in series [5]; greater than 100 µM in series [6]. The 50% effective concentration (EC50) in series [7] and in [8] was greater than 100 µM each time. Moreover, the result in series [10], in series [11], in series [12], in series [13], in series [14] and in series [15] was inactive. The result in series [16], in [17], in series [18], in series [19] and in series [20] was inactive.
With `CCCCCCCCCCCCCCCCCCOCCNc1ncn(CCOCP(=O)(OCCOCCCCCCCCCCCCCCCCCC)OCCOCCCCCCCCCCCCCCCCCC)c(=O)n1`, the half-maximal effective concentration (EC50) in [1] is greater than 100 µM; in series [2], greater than 100 µM; in series [3], greater than 100 µM; in series [4], 44.7 µM; in [5] it was 100 µM; in [6], greater than 100 µM. For the same molecule, the EC50 in [7] and in [8] was greater than 100 µM throughout. In addition, the result in series [10], in [11], in series [12], in [13], in [14] and in series [15] was inactive. Also, the outcome in series [16], in [17], in [18], in series [19] and in series [20] was inactive.

These data come from ChEMBL document CHEMBL4043131, “New prodrugs of two pyrimidine acyclic nucleoside phosphonates: Synthesis and antiviral activity” (Bioorg Med Chem, 2017).
